Assay outcomes: PubChem BioAssay, several laboratories
UPR CHOP act – activators of apoptotic CHOP UPR arm, primary screen, cell-based, CHO-CHOP luciferase reporter, luminescence, uHTS | UPR activation; percent of tunicamycin response over DMSO baseline | activation, % at 10 µM | 330,000 compounds, 0.34% hits;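 active = at 10 µM dose, activation of 40% or more, normalized to positive control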;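 also: 100% = tunicamycin at 10 µg/mL and 0% = DMSO alone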
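System: CHO-CHOP luciferase reporter cell line | Buffer or medium: F12 medium containing 10% fetal bovine serum | Doses: One dose, 10 µM in 0.5% DMSO | Times: 6 h compound exposure at 37 °C after overnight seeding | Signal: Luciferase luminescence | Read-out: % activation vs tunicamycin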
UPR XBP1 act – activators of adaptive XBP1 UPR arm, primary screen, cell-based, CHO-XBP1 luciferase reporter, luminescence, uHTS. IRE1-XBP1 UPR activation; percent of tunicamycin response, DMSO as zero. activation, % at 20 µM. 330,000 compounds, 0.33% hits. AID 463104, 2010;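 active = versus positive control, 20 µM dose yields 30% or more activation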;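 also: 100% = tunicamycin at 10 µg/mL and 0% = DMSO only wells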
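Test system: CHO-XBP1 luciferase reporter cells | Buffer or medium: Serum-containing F12 medium, 10% FBS | Schedule: 6 h compound exposure at 37 °C, 5% CO2 | Detection: Steady-Glo luciferase glow luminescence, 10 min after reagent addition | Read-out basis: Activation, % of tunicamycin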
aDG glyco act – activators of alpha-DG glycosylation, primary screen, uHTS, Pro5-aDG cells, AlphaScreen; alpha-DG glycosylation AlphaScreen (IIH6); 0% Pro5, 100% B10-LARGE cell signal; 360,000 compounds, 0.22% hits; AID 624168, 2012; activation, % at 10 µM;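 active = activation of at least 8% versus controls, or a plate z-score of at least 8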;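 also: Pro5 are CHO cells carrying HIG-tagged alpha-DG that lacks glycosylation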
NR3A LBD binder – binders of NR3A ligand-binding domain, primary screen, biophysical, differential scanning fluorimetry, uHTS; NR3A LBD differential scanning fluorimetry, Tm shift; 0% = protein alone, 100% = glycine-bound protein; Tm shift relative to glycine control, % at 25 µM; 340,000 compounds, 2.5% hits; AID 1259313, 2017;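 active = melting temperature shift of at least 10% of the positive control shift, at one fixed dose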
CHOP inhibitor – inhibitors of CHOP promoter induction, primary screen, cell-based, unfolded protein response, luciferase reporter; CHO-K1 CHOP-promoter luciferase, tunicamycin-induced, 15-18 h; inhibition, % at 10 µM; 220,000 compounds, 3.8% hits;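 active = compounds that reduced the stress-induced luciferase reporter signal by more than about 70% of percent inhibition, limit read from the data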;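 also: 0% = tunicamycin plus vehicle and 100% = wells without tunicamycin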
MPTP block – mitochondrial permeability transition pore inhibitors, primary screen, biochemical, isolated mouse mitochondria, absorbance | Ca2+ swelling absorbance, 30 min | inhibition, % at 10 µM | 360,000 compounds, 1.4% hits;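 active = inhibition of 50% or more, scaled per plate between neutral and stimulator controls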;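 also: 0% = DMSO wells given calcium and 100% = 1 mM EGTA wells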
MPTP counter – fluorescence retest of MPTP screen hits in isolated mitochondria, single concentration | membrane potential, Rhodamine 123 fluorescence | inhibition, % at 10 µM | AID 624504, 2012 | shares compounds with MPTP block | 5,000 compounds, 78% hits; in the data active = inhibition above about 22%;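 also: 0% = DMSO vehicle and 100% = positive control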
MPTP swell DR – mitochondrial permeability transition pore inhibitors, dose response, biochemical, absorbance, uHTS hits. shares compounds with MPTP block. isolated mitochondria swelling. IC50, µM. 780 compounds, 58% hits. AID 651561, 2012; in the data active = IC50 below about 20 µM
MPTP cs DR – fluorescent counter-screen in isolated mitochondria, dose response, counter-screen for MPTP inhibitor project, biochemical, fluorescence, uHTS hits; IC50, µM; 780 compounds, 49% hits; shares compounds with MPTP block; isolated mitochondria counterscreen, fluorescence read-out; in the data active = IC50 below about 80 µM
An asterisk follows results filed as active; i = inactive; nt = no result given. This is a sample that favours compounds with a hit; in the whole collection about 5.6% have one here.

SMILES	UPR CHOP act	UPR XBP1 act	aDG glyco act	NR3A LBD binder	CHOP inhibitor	MPTP block	MPTP counter	others
C=CCn1c(=N)n(CC(=O)c2cccc([N+](=O)[O-])c2)c2ccccc21	0	0	1	2	27	-1	nt
COc1ccc(CNc2nc(S(=O)(=O)c3ccccc3)c(Cl)s2)cc1OC	1	-1	2	-19	27	82*	64*
CCc1c(C(=O)Nc2ccc(OC)c(Cl)c2)[nH]c(C)c1C(C)=O	-1	0	0	-9	86*	88*	95*
Cc1cccc(-c2nsc(SCC(=O)Nc3ccc4c(c3)OCO4)n2)c1	1	1	0	6	21	54*	65*
COc1cccc(N2CCN(c3ncnc4c3[nH]c3ccc(F)cc34)CC2C)c1 (stereo unspecified)	-12	-16	-1	6	nt	100*	93*
CCOC(=O)c1ccc(NC(=S)NCCc2ccc(F)cc2)cc1	-2	-1	1	24*	-2	85*	79*
CC(=O)c1ccc(Nc2nc3ccccc3nc2NS(=O)(=O)c2cccs2)cc1	3	-2	0	-2	nt	83*	32*
O=C1c2cc(Br)ccc2N(Cc2ccc(Br)cc2)S(=O)(=O)C1c1cc(Cl)c(Cl)cc1[N+](=O)[O-] (stereo unspecified)	1	1	0	-3	nt	66*	18
Cc1ccc(NS(=O)(=O)c2sc3ccc(Cl)cc3c2C)cc1	-2	-4	0	16*	27	66*	63*
Cc1nc2c(=O)[nH]n(C)c2nc1C	nt	nt	0	nt	nt	-2	nt
COc1ccc(CN(C(=O)Cc2c[nH]c3ccccc23)C(C(=O)NC2CCCCC2)c2ccc(C)o2)cc1 (stereo unspecified)	2	5	1	6	50	10	nt
CCN(c1ccc(NC(=O)COC(=O)C(C)N=C2NS(=O)(=O)c3ccccc32)cc1)C(C)C (stereo unspecified)	0	0	1	-3	nt	0	nt
Cc1ccc(OCC(=O)Nc2ccc(N(C)C)cc2)cc1	0	0	0	-1	-8	-8	nt
Clc1ccc(COc2cccc(CNCc3ccncc3)c2)cc1	1	-2	6	-2	34	68*	85*
O=C(NCCN1CCN(Cc2ccccc2)CC1)Nc1cc(Cl)cc(Cl)c1	0	0	1	-1	6	85*	96*
Nc1nnc(-c2ccccc2F)s1	2	1	0	-3	0	0	nt
O=C(N/N=C1\CCCc2c1[nH]c1ccc([N+](=O)[O-])cc21)c1ccncc1	0	-1	nt	nt	-39	nt	nt
COc1ccccc1CNC(=O)C(=O)NCC(c1ccco1)N1CCOCC1 (stereo unspecified)	-1	-4	0	-1	2	1	nt
O=C1NN=C(c2ccc(Cl)cc2)CC1c1c[nH]c2ccccc12 (stereo unspecified)	-2	-5	0	-24	4	1	nt
CC(=O)NCCn1c(SCc2cccc([N+](=O)[O-])c2)nc2ccccc2c1=O	0	-1	0	0	16	1	nt
Cn1ccnc1SCc1cc(=O)[nH]c2ccccc12	1	1	0	0	15	87*	87*
OC(CNCCc1ccc(C(F)(F)F)cc1)COC(c1ccccc1)c1ccccc1 (stereo unspecified)	0	-2	1	-4	nt	4	nt
Cn1c(O)c(N=NC(=O)c2ccccc2O)c2ccccc21	2	-3	0	2	-20	-1	nt
O=C(NCC(c1ccccc1Cl)N1CCCC1)C1CCN(C(=O)Nc2ccccc2)CC1 (stereo unspecified)	2	-3	0	1	nt	-1	nt
COc1cc(/C=N/NC(=O)C2CCN(CC(O)COCc3ccccc3)CC2)ccc1O (stereo unspecified)	-1	1	0	0	4	-3	nt
SMILES	UPR CHOP act	UPR XBP1 act	aDG glyco act	NR3A LBD binder	CHOP inhibitor	MPTP block	MPTP counter	others
CCOC(=O)c1sc(NC(=O)c2ccccc2)cc1C	7	6	0	4	18	24	nt
Cc1cccc(OCCC(=O)Nc2ccc(N3CCOCC3)cc2N2CCOCC2)c1	0	0	0	-1	nt	-1	nt
Cc1snc(S(=O)(=O)/C(C#N)=N/Nc2cccc(C(F)(F)F)c2)c1C#N	-2	-8	0	24*	-3	104*	90*
Cc1ncc(CO)c(/C=N/NC(=O)c2ccc(O)cc2)c1O	1	-5	0	5	3	-2	nt
O=[N+]([O-])c1ccc(-c2c(O)c3ccccc3c3nc4ccccc4nc23)cc1	-2	0	0	-4	60	74*	37*
c1ccc(-c2csc3ncnc(NCC4COc5ccccc5O4)c23)cc1 (stereo unspecified)	nt	nt	4	-1	93*	97*	85*
COc1ccccc1OCCSc1nc2ccc([N+](=O)[O-])cc2s1	1	-1	0	1	3	76*	87*
CCOc1ccccc1OCCCCCc1c(C)n[nH]c1C	-3	-2	1	4	40	81*	47*
O=C(N/N=C/c1cc([N+](=O)[O-])ccc1O)c1cc(-c2ccccc2)nc2ccccc12	4	1	0	21*	58	98*	50*
CCCCCCc1cc2cc(C(=O)NCc3ccccc3)c(=N)oc2cc1O	9	11	0	-3	4	86*	74*
CCCCn1nnnc1C1(C)CCC(=O)N1Cc1ccco1 (stereo unspecified)	nt	nt	0	nt	nt	1	nt
COc1ccc(/C=C2\SC(=O)N(CCC(=O)Nc3ccccc3)C2=O)cc1OC	5	22	0	2	44	0	nt
Cc1ccc(C)c(Nc2cc(C)nc(-c3ccccc3O)n2)c1	0	-4	0	5	nt	0	nt
Cc1ccc(CSc2nnc([C@@H]3CCCN3C(=O)OC(C)(C)C)o2)cc1	-1	-2	0	0	3	0	nt
COc1ccc(-c2cn[nH]c2-c2ccc(O)cc2O)cc1	3	0	0	2	nt	0	nt
Cc1cccc(C(=O)NC(=S)NNC(=O)c2ccccc2Cl)c1	-2	0	0	-3	86*	85*	-7
